SMILES strings stand for the structures.

The series in a line: Toxicity liver stage against HepG2, at 10uM. Format: cell-based. Set-up: test concentration 10 uM, cell line HepG2-A16-CD81EGFP. The settings on record: human, HepG2-A16-CD81EGFP cells; read-out: INHIBITION
In outline: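 Uninfected HepG2-A16-CD81EGFP cells, 3 × 10^3 per well, 1536-well, plated on prespotted compound at 10 μM final, parasite-free screening media added to match infected plates; puromycin 10 μM positive, DMSO 0.5% negative; run in parallel with 48 h PbLuc assay at 37 °C, 5% CO2; viability by CellTiter-Glo luminescence, normalized to controls.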
In the case of `COCC(=O)N[C@H](C)c1onc(-c2ccc(F)cc2)c1C(=O)O`, the cytotoxicity at 10 µM was -8.15%.

Take `CCN(CC)C(=O)CSc1sc2c(O)cc(=O)[nH]c2c1C(N)=O`: the cytotoxicity at 10 µM was 0.488%.

Turning to `CCc1cnc2c(c1Nc1ccc3c(c1)OCO3)c(=O)n(C)c(=O)n2C`, the cytotoxicity at 10 µM was 9.06%.

With `O=S(=O)(NCC1(O)CCOc2ccccc21)c1ccc(Cl)s1` (stereo unspecified), the cytotoxicity at 10 µM is 6.87%.

Regarding `Cc1cc(C)c(S(=O)(=O)Nc2c(C)nc(N(C)C)nc2C)cc1C`, the cytotoxicity at 10 µM was 6.63%.

In the case of `O=C1[C@@H]2CCN(C3CCC3)C[C@@H]2OCCN1Cc1ccncc1`, the cytotoxicity at 10 µM is -135%.

For `CS(=O)(=O)N1Cc2nccn2CC(CN2CCCC2)C1` (stereo unspecified), the cytotoxicity at 10 µM was -111%.

For `CN(C)C(=O)COCC1CN(CC2CCOCC2)Cc2ncn(C)c21` (stereo unspecified), the cytotoxicity at 10 µM turned out to be 1.03%.

In the case of `Cc1csc([C@H]2C[C@@H]3CCN(C(=O)c4ccnnc4)C[C@H]3O2)n1`, the cytotoxicity at 10 µM was -1.95%.

Regarding `Cn1cc(CN2CCC3(CCCN(C(=O)c4cnccn4)C3)C2)cn1` (stereo unspecified), the cytotoxicity at 10 µM is -131%.

In the case of `CCOc1ccccc1C(=O)Oc1cc(=O)n2cccc(C)c2n1`, the cytotoxicity at 10 µM is 22.1%.

`COc1cccc(C(c2c(C)n[nH]c2O)c2c(C)n[nH]c2O)c1OC`: the cytotoxicity at 10 µM worked out at 12.4%.

As for `COc1ccccc1C(=O)Nc1c(F)c(C(=O)NC2CCCC2)nn1C`, the cytotoxicity at 10 µM is -10.8%.

As for `CCS(=O)(=O)NCCCn1ncc2c(C)cccc21`, the cytotoxicity at 10 µM is 6.8%.

Turning to `O=C1CN([C@@H]2CC[C@@H](NS(=O)(=O)c3ccccc3)[C@H]2O)CCN1`, the cytotoxicity at 10 µM was 7.41%.

With `CCNC(=O)C1(Cc2cc(-c3ccccc3)no2)CCCN(C(C)C)C1` (stereo unspecified), the cytotoxicity at 10 µM is 1.62%.

Consider `O=C(c1ccc2[nH]nnc2c1)N1C[C@H](O)[C@]2(CCCO2)C1`, for which the cytotoxicity at 10 µM was 3.42%.

`CCN(Cc1cccnc1)CC1(C)Cc2c(N)nc(N)nc2O1` (stereo unspecified): the cytotoxicity at 10 µM came to 0.705%.

Take `CC(C)(C)OC(=O)N[C@@H]1C[C@@H](O)CN(C(=O)c2cccc(F)c2)C[C@H]1O`: the cytotoxicity at 10 µM was 0.187%.

Consider `Cc1cncnc1C1CCN(CC2CC2)CC1`, for which the cytotoxicity at 10 µM was -1.06%.

In the case of `NC(=O)c1cn[nH]c1C1CCCN1C(=O)c1cnccn1` (stereo unspecified), the cytotoxicity at 10 µM was -6.17%.

For the compound `COc1cccc(CN2CCC3(CC(Nc4ccncn4)C3)C2)c1F` (stereo unspecified), the cytotoxicity at 10 µM came to 1.69%.

Turning to `Cc1cc(C)nc(Nc2cccc(C3CCCN(CCO)C3)n2)n1` (stereo unspecified), the cytotoxicity at 10 µM is -12.9%.

In the case of `Cn1cccc1C(=O)N1CCCCC1c1[nH]ncc1S(C)(=O)=O` (stereo unspecified), the cytotoxicity at 10 µM was -4.66%.

For `Cc1cccc(C(=O)N2CCCCC2c2[nH]ncc2S(C)(=O)=O)c1` (stereo unspecified), the cytotoxicity at 10 µM is -7.44%.

In the case of `COc1nccc(C(F)(F)F)c1C(=O)O`, the cytotoxicity at 10 µM came to 16%.

Regarding `Cc1cc(N(C)C)nc(N2CCCC2c2cc(C)on2)n1` (stereo unspecified), the cytotoxicity at 10 µM is -2.38%.

For the compound `O=C(O)c1ccn(-c2ccccc2NC(=O)c2ccccc2Cl)n1`, the cytotoxicity at 10 µM was -161%.

As to `Cc1nc(CN2CCN(CC(O)CN3CCOCC3)CC2)oc1C` (stereo unspecified), the cytotoxicity at 10 µM amounted to 5.92%.

With `O=C1NCCCCC1NC(=O)C1(c2ccccc2)CCOCC1` (stereo unspecified), the cytotoxicity at 10 µM was -14.2%.

As to `O=C(NS(=O)(=O)c1cccc(C(F)(F)F)c1)c1cnsn1`, the cytotoxicity at 10 µM was -2.98%.

Take `CCOc1ccc(Cl)cc1CCNC(=O)Cn1nc(C)ccc1=O`: the cytotoxicity at 10 µM is -3.91%.

On to `O=C(CCn1ccnn1)N1CCCC(n2cncn2)C1` (stereo unspecified), for which the cytotoxicity at 10 µM was -1.26%.

As to `COC1CCN(c2ccc(F)cc2CN(C)S(C)(=O)=O)CC1`, the cytotoxicity at 10 µM was -12.5%.

Turning to `Fc1ccc(C2(NCc3ccccc3)CCOCC2)cc1`, the cytotoxicity at 10 µM is -9.91%.

As for `Cc1cc(NCCC(=O)NC2CCCC2)nc(-c2ccncc2)n1`, the cytotoxicity at 10 µM is 2.25%.

For the compound `O=C(NCCNC(=O)C1CC1)c1cnc(-c2ccccc2)nc1`, the cytotoxicity at 10 µM came out at 12.3%.

Regarding `CC(C(=O)N1CCN(Cc2ccncc2)CC1)n1cncn1` (stereo unspecified), the cytotoxicity at 10 µM is -4.73%.

On to `CCN(CC)c1ncc(CNC2CCc3nc(C)nn3C2)s1` (stereo unspecified), for which the cytotoxicity at 10 µM stood at 2.78%.

For the compound `CC(NCc1cccc2c1OCCO2)c1cc2c(cc1Br)OCCO2` (stereo unspecified), the cytotoxicity at 10 µM amounted to 3.6%.

For `O=S1(=O)CCC(n2cc(CNc3ccccc3Br)cn2)C1` (stereo unspecified), the cytotoxicity at 10 µM is -4.9%.

As to `CC1CCN(C)c2ccccc2N1C(=O)c1ccc(=O)n(C)n1` (stereo unspecified), the cytotoxicity at 10 µM is 1.53%.

For `O=C(CCCc1ccccn1)NCC(O)c1ccccc1Cl` (stereo unspecified), the cytotoxicity at 10 µM is -9.08%.

For `O=C(Cn1nnc(-c2cc3ccccc3o2)n1)N1CCOCC1`, the cytotoxicity at 10 µM was 7.63%.

With `Cc1cccc(N(CCC(N)=O)CC(=O)Nc2cc(Cl)ccc2Cl)c1`, the cytotoxicity at 10 µM came out at 11.3%.

Take `Cc1ccc(C(=O)NCCCn2cncn2)c(=O)[nH]1`: the cytotoxicity at 10 µM was -14.4%.

For `CC(C)c1nc(/C=C/c2cnn(-c3ccc(Cl)cc3)c2)ncc1C(=O)O`, the cytotoxicity at 10 µM is -6.21%.

As to `c1cnn(CCNCc2cnc(N3CCOCC3)nc2)c1`, the cytotoxicity at 10 µM is -1.73%.

`CC(C(=O)Nc1cccc(Cl)c1)N1CCN(Cc2ncc[nH]2)CC1` (stereo unspecified): the cytotoxicity at 10 µM is -8.64%.

Turning to `CC(C)(NC(=O)c1ccc(-c2ccc(F)cc2)s1)C(N)=O`, the cytotoxicity at 10 µM is -4.05%.

For `CNS(=O)(=O)c1csc(C(=O)N(C)Cc2sccc2C)c1`, the cytotoxicity at 10 µM came out at 16.4%.

With `O=C(NCC1(O)CCC1)c1cccc(-n2cccn2)c1`, the cytotoxicity at 10 µM was -2.44%.

With `COc1ccc(OC)c(CN(C)c2nc3c(cnn3C)c(=O)[nH]2)c1`, the cytotoxicity at 10 µM came out at 59.5%.

On to `Cc1nc(CN2CCN(C(=O)COCc3ccccc3)CC2)no1`, for which the cytotoxicity at 10 µM is -14.1%.

For `COC[C@@]12CCO[C@@H]1CCN(C(=O)C1CCSCC1)C2`, the cytotoxicity at 10 µM is -104%.

For `Cc1nc(CN2C(=O)CC[C@H]3[C@@H]2CCN3C(=O)c2ccsc2)cs1`, the cytotoxicity at 10 µM stood at 1.8%.

Consider `Cc1cn2c(=O)c(-c3ccnc(N4CCC[C@@H]4CO)n3)cnc2s1`, for which the cytotoxicity at 10 µM was -9.52%.

`CN1CCC(N(Cc2ccncc2)Cc2nc3c(s2)CCCC3)CC1`: the cytotoxicity at 10 µM is -2.56%.

For the compound `Cc1nccn1Cc1nnc(C2CCCN(c3ncccn3)C2)n1C` (stereo unspecified), the cytotoxicity at 10 µM is -3.09%.

In the case of `COc1ccccc1Oc1ncccc1CNC(=O)CN1CCCC1=O`, the cytotoxicity at 10 µM is -4.72%.

As to `CC1=C(CCN2CC[C@@H](N3CCC(O)CC3)[C@H](O)C2)C(C)(C)CCC1`, the cytotoxicity at 10 µM is -4.42%.

In the case of `CCn1ccnc1CN(C)c1cc(C2CCCNC2)nc(C)n1` (stereo unspecified), the cytotoxicity at 10 µM is -2.48%.

Take `COc1cc(F)c(-n2cnc(CCNC(C)=O)c2)cc1F`: the cytotoxicity at 10 µM is -12.1%.

On to `COC1CCCOC12CCN(C(=O)NCc1ccco1)CC2` (stereo unspecified), for which the cytotoxicity at 10 µM was -15.3%.

Turning to `OC1(CNCCc2csc(-c3cccnc3)n2)CCNC1` (stereo unspecified), the cytotoxicity at 10 µM is 2.76%.

For `CCn1nc(C)c(CN(CCOC)Cc2ccccn2)c1C`, the cytotoxicity at 10 µM is 9.77%.

On to `CCc1c(C)sc2ncnc(N3CCN(C4CCOCC4)CC3)c12`, for which the cytotoxicity at 10 µM was 8.48%.

Regarding `CSc1ccccc1CC1CCCS(=O)(=O)C1` (stereo unspecified), the cytotoxicity at 10 µM turned out to be 2.26%.

Turning to `CCN1CCC(Cn2ccc3ccc(C(=O)OC)cc3c2=O)C1` (stereo unspecified), the cytotoxicity at 10 µM is -9.09%.

On to `CC[C@@H](c1ccccc1)n1c(CN)n[nH]c1=O`, for which the cytotoxicity at 10 µM was -4.34%.

Take `Cc1ccc(F)c(OC2(C(=O)O)CCN(C(=O)c3ccccc3)CC2)c1`: the cytotoxicity at 10 µM came out at 4.2%.

On to `Cc1nn(C)c(C)c1-c1ccnc(N(C)Cc2noc(C(C)C)n2)n1`, for which the cytotoxicity at 10 µM was 26.4%.

In the case of `COc1ccc(CC2(CO)CCN(c3cc(C(N)=O)ccn3)CC2)cc1`, the cytotoxicity at 10 µM was -2.41%.

Regarding `CCCc1c(C2CCOC(C)(C)C2)nc(N)c(C#N)c1-c1cnn(C)c1` (stereo unspecified), the cytotoxicity at 10 µM was -3.22%.

In the case of `COc1ccc(OCCN2CCCN(Cc3noc(C)n3)CC2)cc1`, the cytotoxicity at 10 µM is -6.12%.

`CC(C)Oc1ccc(C(=O)N2CCCC2c2cnn(C)c2)cn1` (stereo unspecified): the cytotoxicity at 10 µM is -6.37%.

In the case of `CN(CC(=O)Nc1ccncc1)C1CCCN(c2cccnn2)C1` (stereo unspecified), the cytotoxicity at 10 µM was -3.44%.

Take `Cc1nc(C)c(C(=O)NCCn2nc3ccccn3c2=O)s1`: the cytotoxicity at 10 µM was -2.51%.

Take `CCc1nc2n(n1)CC(NCc1nc(-c3ccccn3)no1)CC2` (stereo unspecified): the cytotoxicity at 10 µM is -3.45%.

On to `Cc1noc(C)c1S(=O)(=O)NC(=O)COc1ccc(C(C)C)cc1`, for which the cytotoxicity at 10 µM is 2.1%.

Turning to `Cc1cnn(CC2CCCCN2Cc2cc(C)no2)c1` (stereo unspecified), the cytotoxicity at 10 µM was -9.21%.

On to `Cc1cnn(CC2CCCN2Cc2cc(C)on2)c1` (stereo unspecified), for which the cytotoxicity at 10 µM was -8.51%.

As for `COc1cccc(CCC(=O)N2CCN(CC(C)(C)O)CC2)c1`, the cytotoxicity at 10 µM is -8.39%.

Take `CC(C)(C)c1nc(CN2CCCC(Cn3cncn3)C2)no1` (stereo unspecified): the cytotoxicity at 10 µM was -0.0792%.

For `CC(C)c1ncncc1C(=O)NCCN1CCCS1(=O)=O`, the cytotoxicity at 10 µM was -8.98%.

For the compound `CCNc1cc2c(nn1)CCN(C(=O)c1ccnc(N(C)C)c1)C2`, the cytotoxicity at 10 µM is -20.9%.

On to `Cc1ccc(CN(C)C(=O)CN2CCOC(Cn3cncn3)C2)o1` (stereo unspecified), for which the cytotoxicity at 10 µM was -7.98%.

As to `CCc1nc(CC(=O)N2CCN(c3cnccn3)CC2)cs1`, the cytotoxicity at 10 µM is 1.97%.

As to `CCn1c(C)nnc1CN(C)C1CCN(CCCOC)C1` (stereo unspecified), the cytotoxicity at 10 µM worked out at 4.19%.

In the case of `Cc1oc(-c2ccco2)nc1CC(=O)N1CCC(C(O)C(F)(F)F)CC1` (stereo unspecified), the cytotoxicity at 10 µM is -5.25%.

On to `Cc1nc(NC(=O)C2(C)CN(C)CCO2)sc1C` (stereo unspecified), for which the cytotoxicity at 10 µM came to 2.44%.

On to `CN1C[C@@H](C(=O)N(C)C)[C@@]2(CCc3ccccc3C(=O)N2)C1`, for which the cytotoxicity at 10 µM was 1.2%.

Regarding `CS(=O)(=O)NCc1cncc2c1CCN(C(=O)c1cccnc1)C2`, the cytotoxicity at 10 µM stood at 5.12%.

In the case of `CS(=O)(=O)N[C@H]1CCO[C@]2(CCN(C(=O)c3ccccn3)C2)C1`, the cytotoxicity at 10 µM was -73.3%.

`COCC1CN(Cc2csc(C)n2)Cc2nccn2C1` (stereo unspecified): the cytotoxicity at 10 µM amounted to 3.16%.

On to `Cn1ccnc1CN1CCC2(CC(=O)N(c3ccc4c(c3)OCO4)C2)C1` (stereo unspecified), for which the cytotoxicity at 10 µM was -79.8%.
